The structures appear in SMILES notation. Where only a bound is given, the exact number is not on record here.

What is called ED50 is the midpoint of the dose-response relation. A low value points to greater potency. What is called TD50 is the 50% point of the dose-response relation for the toxic effect studied. A higher TD50 goes with lower toxicity.

Data set [1] can be described thus: Dose elevating electroshock induced seizure by 20% in CF1 mice after ip administration. It is filed as functional, Mus musculus. In short, it runs like this:
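In CF1 male mice (ca. 24–34 g), compound was given ip in 0.5% methylcellulose. The current giving hind limb extension in 50% of mice was found by the up-and-down method, with 15–25 mice per group and a vehicle control group run with each experimental group. At least three doses were tested. The dose raising threshold current by 20% was taken from a plot of dose against % threshold increase.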

Data set [2] can be described thus: Dose protecting 50% of the mice from tonic hind limb extension at the time of […] after ip administration. The conditions noted are these: Mus musculus, Hindlimb. The class given is functional. Put shortly: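 Phase II quantification in CF1 male mice (ca. 24–34 g), dosing ip or po in 0.5% methylcellulose suspension. ED50 is protection from tonic hind limb extension in MES. TD50 is rotorod neurotoxicity. Both were read at time of peak effect and derived by Litchfield–Wilcoxon with 95% confidence limits.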

Data set [3] can be described thus: Antiepileptic activity in male CF1 mice 30 min after administration measured in subcutaneous pentylenetetrazole (scMet) test at a dose of 300 mg/kg (no. of animals treated /protected); activity value is 0/1. The class given is functional, Mus musculus.
A short description of data set [4]: Antiepileptic activity in male CF1 mice 30 min after administration measured in maximum electroshock seizure(MES) test at a dose of 300 mg/kg (no. of animals treated /protected); activity value is 0/1. It is filed as functional, Mus musculus.
Data set [5] in a line: Time of peak anticonvulsant effect in CF1 MICE after ip administration. The class given is functional, Mus musculus. In short, it runs like this: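 Male CF1 mice (ca. 24–34 g), compound in 0.5% methylcellulose suspension given ip or po; time (h) at which MES protection (against tonic hind limb extension) peaked was recorded and used for ED50 determination.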
Data set [6] in a line: Antiepileptic activity in male CF1 mice 4 hr after administration measured in maximum electroshock seizure(MES) test at a dose of 300 mg/kg (no. of animals treated /protected); activity value is 1/1. The class given is functional, Mus musculus.
A short description of data set [7]: Antiepileptic activity in male CF1 mice 4 hr after administration measured in neurological toxicity (Tox) test at a dose of 300 mg/kg (no. of animals treated /protected); activity value is 0/4. The class given is functional, Mus musculus.
Data set [8] can be described thus: Antiepileptic activity in male CF1 mice 4 hr after administration measured in subcutaneous pentylenetetrazole (scMet) test at a dose of 300 mg/kg (no. of animals treated /protected); activity value is 0/1. It is filed as functional, Mus musculus.
Data set [9] can be described thus: Dose at which anticonvulsant activity was observed in mice. The class given is functional, Mus musculus.
Data set [10] can be described thus: Antiepileptic activity in male CF1 mice 30 min after administration measured in neurological toxicity (Tox) test at a dose of 300 mg/kg (no. of animals treated /protected); activity value is 0/8. The class given is functional, Mus musculus.
The nature of data set [11]: Antiepileptic activity in male CF1 mice 0.25 hr after oral administration measured in maximum electroshock seizure(MES) test at a dose of 50 mg/kg (no. of animals treated /protected); activity value is 2/4. The class given is functional, Mus musculus.
Data set [12] in a line: Antiepileptic activity in male CF1 mice 0.25 hr after oral administration measured in neurological toxicity (Tox) test at a dose of 50 mg/kg (no. of animals treated /protected); activity value is 0/4. It is filed as functional, Mus musculus.
Data set [13] in a line: Antiepileptic activity in male CF1 mice 0.5 hr after oral administration measured in maximum electroshock seizure(MES) test at a dose of 50 mg/kg (no. of animals treated /protected); activity value is 4/4. The class given is functional, Mus musculus.
Data set [14] can be described thus: Antiepileptic activity in male CF1 mice 0.5 hr after oral administration measured in neurological toxicity (Tox) test at a dose of 50 mg/kg (no. of animals treated /protected); activity value is 0/4. The class given is functional, Mus musculus.
The nature of data set [15]: Antiepileptic activity in male CF1 mice 1 hr after oral administration measured in maximum electroshock seizure(MES) test at a dose of 50 mg/kg (no. of animals treated /protected); activity value is 3/4. It is filed as functional, Mus musculus.
A short description of data set [16]: Antiepileptic activity in male CF1 mice 1 hr after oral administration measured in neurological toxicity (Tox) test at a dose of 50 mg/kg (no. of animals treated /protected); activity value is 0/4. It is filed as functional, Mus musculus.
Data set [17] is described as follows: Antiepileptic activity in male CF1 mice 2 hr after oral administration measured in maximum electroshock seizure(MES) test at a dose of 50 mg/kg (no. of animals treated /protected); activity value is 2/4. It is filed as functional, Mus musculus.
The nature of data set [18]: Antiepileptic activity in male CF1 mice 2 hr after oral administration measured in neurological toxicity (Tox) test at a dose of 50 mg/kg (no. of animals treated /protected); activity value is 0/4. It is filed as functional, Mus musculus.
Data set [19] in a line: Antiepileptic activity in male CF1 mice 4 hr after oral administration measured in maximum electroshock seizure(MES) test at a dose of 50 mg/kg (no. of animals treated /protected); activity value is 2/4. It is filed as functional, Mus musculus.
Data set [20] can be described thus: Antiepileptic activity in male CF1 mice 4 hr after oral administration measured in neurological toxicity (Tox) test at a dose of 50 mg/kg (no. of animals treated /protected); activity value is 0/4. The class given is functional, Mus musculus.
The nature of data set [21]: Oral dose producing neurotoxic effects in 50% of rats. It is filed as ADME, organism-based. The conditions noted are these: rat, in vivo. Put shortly: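 Phase VI screen in male Sprague-Dawley rats dosed orally. MES protection and rotorod toxicity were scored as animals responding over animals tested at 0.25, 0.5, 1, 2 and 4 h.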
Data set [22] can be described thus: Protective index was measured as TD50/ED50 in rat on oral administration. The class given is ADME, organism-based. The conditions noted are these: in vivo, read-out: PI.

On to `COC(=O)C1C(=O)C=C(NCc2ccc(F)cc2)CC1C` (configuration not stated), for which the Dose in data set [1] is 10 mg/kg; in data set [9], greater than 100 mg/kg. It took a dose of 159 mg/kg to reach the 50% effect level in [2] (ED50). The Activity in data set [3] was 0; in data set [4], 0; in data set [6], 1; in data set [7], 0; in data set [8] it was 0; in data set [10], 0. Also, the Activity is on record as 2 in data set [11]; 0 in data set [12]; 4 in data set [13]; 0 in data set [14]; 3 in data set [15]; 0 in [16]. Further, the Activity in data set [17] is listed as 2; in [18] it was 0; in data set [19], 2; in data set [20] it was 0. The same compound had a TPE in [5] of 0.5. Also, in data set [21], the TD50 was greater than 230 mg/kg. The selectivity ratio in [22] turned out to be 4.7.

These data come from ChEMBL document CHEMBL1125497, “Synthesis and anticonvulsant activity of enaminones” (J Med Chem, 1992).
